Reference: the RNAGym collection of RNA variant scans (doi:10.1126/science.aae0568)
Fewer inactive variants are shown than the library holds.

B1: tRNA (parent)
chain: GUUCCGUUGGCGUAAUGGUAACGCGUCUCCCUCCUAAGGAGAAGACUGCGGGUUCGAGUCCCGUACGGAACG

Variants of: B1
Assay: yeast fitness relative to wild type (ratio to wild type); higher = fitter; tRNA-Arg(CCU), competitive growth, 37 C, YPD
Outline: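 Genotype frequency changes were the basis for Darwinian fitness relative to wild type. The frequencies came from 100-nucleotide paired-end sequencing of gene amplicons from the start population and each end population of pooled yeast strains with tRNA-Arg(CCU) gene variants at the native locus. Competition ran in YPD at 37°C for 24 hours in six replicates, genotypes needed ≥ 100 starting reads, and estimates < 0.5 were set to 0.5.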

| Variant | yeast fitness |
| --- | --- |
| GUUCCGUCGGCGUAAUGGUAACGCGUCUCCCUCCUAACGAGAAGACUGCGGGUUCGAGUCCCGAAUGGAACG [U8C G38C U64A C66U] | ≤ 0.5 |
| GUUCCGUCGGCGUAAUGGUAACGCGUCUCCCUCCUAAGGAGAAGACUACGGGUUCGAGUCCCGUACGGAACG [U8C G48A] | 0.899 |
| GUUCCGUCGGCGUAAUGAUAACGCGUCUCCCUCCUAAGGAGAAGACUGCGGGUUCGAGUCCCGUACGGAACG [U8C G18A] | 0.686 |
| GUUCCGUCGGCGUAAUAGUAACGCGUCUCCCUCCUAAGGAGAAGACUGCGGGUUCGAGUCCCGUACGGAUCG [U8C G17A A70U] | ≤ 0.5 |
| GUUCCGUCGGCGUAAUGGUAACGCAUCUCCCUCCUCAGGAGAAGACUGCGGGUUCGAGUCCCGUACGGAGCG [U8C G25A A36C A70G] | 0.624 |
| GUUCCGUCGGCGUAAUGGUAACGCGUCUCCCUCCUAAGGAGAACACUGCGGGUUCGAGUGCCGUACGGAACG [U8C G44C C60G] | 0.53 |
| GUUCCGUCGGCGUAAUGCUACCGCGUCUCCCUCCUAAGGAGAAGACACCGGGUGCGAGUCCCGUCCGGAACG [U8C G18C A21C U47A G48C U54G A65C] | ≤ 0.5 |
| GUUCCGUCGGCGUAAUGGUAACGCCUCUCCCUCCUAAAGAGAAGACUGCGGGUUCGAAUUCUGUACGGAACG [U8C G25C G38A G58A C60U C62U] | ≤ 0.5 |
| GUUCCGUCGGCGUAAUGGUAACGCGUCUCCCUCCUAACGAGAAGACUGUGGGUUCGAGUCCUGUACGGUACG [U8C G38C C49U C62U A69U] | 0.568 |
| GUUCCGUCGGCGUAAUGGUAACCCGUGUCCCUCCUAAGGAGAAGACUGCAGGUUCGAGUCCCGUAGGGGACG [U8C G23C C27G G50A C66G A69G] | 0.836 |
| GUUCCGUCGGCGUAAUAGUAACGCGUCUCCCUCCUAAGGACAAGACUGCGGGUUCGAGUCCCGACCGGAACG [U8C G17A G41C U64A A65C] | ≤ 0.5 |
| GUUCCGUCGGCGUAAUGGUAACGCGUCUCCCUCCUAAAGAGAAGACUGCGGAUUCGAGUCCCGUACGGAACG [U8C G38A G52A] | ≤ 0.5 |
| GUUCCGUCGGCGUAAUGGUAACCCGUCUCCCUCCUAAGGAGAAGACUGCGGGUUCGAGUCCCGUACGGAACG [U8C G23C] | 0.642 |
| GUUCCGUCGGCGUAAUGGUAACACGUCUCCCUCCUAAGGAGAACUCUGAGGGUUCGAGUCCCGUACGGAACG [U8C G23A G44C A45U C49A] | ≤ 0.5 |
| GUUCCGUCGGCGUAAUGCUAACGCGUCUCCCUCCUAAGGAGAAGACUGCAGGUUCGAGUUCCGUACGGAACG [U8C G18C G50A C60U] | 0.546 |
| GUUCCGUCGGCAUAAUGGUAACGCGUCUCCCUCCUAAGGAGAAGACUGCGGGUUCGAGUCCCAUACGGAACG [U8C G12A G63A] | ≤ 0.5 |
| GUUCCGUCGGCAUAAUGAUAACGCGUCUCCCUCCUAAGGAGAAGCCUGCGGGUUCGAGUCCCGUACGGAACG [U8C G12A G18A A45C] | ≤ 0.5 |
| GUUCCGUCGGCGUAAUAGUAACGCGUCUCCCUCCUAAGGAGAAGACUGCGGGUUCGAGUCCCGUACGGAACG [U8C G17A] | 0.711 |
| GUUCCGUCGGCAUAAUGGCAACGCGUCUCCCUCGUAAGGAGAAGACUGCGGGUUCGAGUCCCGUAUGGUACG [U8C G12A U19C C34G C66U A69U] | ≤ 0.5 |

| Variant | yeast fitness |
| --- | --- |
| GUUCCGUCGGCGUAAUGGUAACGCGUCUCCCUCCUAAGGAGAAAACUGCGGGCUUGAGUCCCGUACGGAUCG [U8C G44A U53C C55U A70U] | ≤ 0.5 |
| GUUCCGUCGGCAUAAUGGUAACGCGUCUCCGUCCUAAGGCGAAGCCUCCGGGUUCGAGUCCCGUACGGAACG [U8C G12A C31G A40C A45C G48C] | ≤ 0.5 |
| GUUCCGUCGGCGUAAUGCUUACGCGUCUCCCUCCUAAGGAGAAGACUGGGGGUUCGAGUCCCGUACGGAACG [U8C G18C A20U C49G] | ≤ 0.5 |
| GUUCCGUCGGCGUAAUGGUAACUCGUCUCCCUCCUAAGGAGGAGACUGCGGGUUCGAGUACCGUACGGAACG [U8C G23U A42G C60A] | ≤ 0.5 |
| GUUCCGUCGGCGUAAUGCUAACGCGUAUCCCUUCUAAGGAGAAGACUGCGGGUUCGAGUCCCGUCCGGCACG [U8C G18C C27A C33U A65C A69C] | ≤ 0.5 |
| GUUCCGUCGGCGUAAUGGUAACGCGUCUCCCUCCUAAGGACAAGACUGCGGGUUCGAGUCCCGUACGGUACG [U8C G41C A69U] | 0.637 |
| GUUCCGUCGGCGUAAUGGUAACGCGUCUCCCUCCUAAGCAGAAGACCGCGGGUUCGAGUAGCGUACGGUACG [U8C G39C U47C C60A C61G A69U] | ≤ 0.5 |
| GUUCCGUCGGCGUAAUGGUAACGCCUCUCCCUACUAAGGAGAAGACUGCGGGUUCGAGUCCCGUACGGAACG [U8C G25C C33A] | ≤ 0.5 |
| GUUCCGUCGGCGUAAUGGUAACGCGUCUCCCUCCUAAGGAGAAAACUGCGGGUUCGAGUCCCGUACGGAACG [U8C G44A] | 1.01 |
| GUUCCGUCGGCGUAAUGCUACCGCGUCUCCCUCCUAAGGAGAAGACUGCGGGUUCGAGUCUCGUAUGGAACG [U8C G18C A21C C61U C66U] | ≤ 0.5 |
| GUUCCGUCGGCGUAAUGGUAACGCAUCUCCCUCCUACGGAGAAGACUGCGGGUUCGAGUCCCGUACGUAACG [U8C G25A A37C G68U] | ≤ 0.5 |
| GUUCCGUCGGCCUAAUGGUAACGCGUCUCCCGCCUAAGGAGUAGACUGCGGGUUCGAGUCCCGUACGGAACG [U8C G12C U32G A42U] | ≤ 0.5 |
| GUUCCGUCGGCGUAAUGGUAACGCGUCUCCCUCCUAAGGAGAAAACUGCGGGUUUGAGUCCCGUACGGAACG [U8C G44A C55U] | ≤ 0.5 |
| GUUCCGUCGGCGUAAUGGUAACGCGUCUCCCUCCUAAGGAGAAGACUCCGGAUUCGAGUCCCGUAAGGAACG [U8C G48C G52A C66A] | ≤ 0.5 |
| GUUCCGUCGGCGUAAUCGUAACGCGUCUCCCUCCUAAGGAGAAGACUGCGGGUUCGACUCCCGUACGGAACG [U8C G17C G58C] | ≤ 0.5 |
| GUUCCGUCGGCGUAAUGGUAACACGUCUCUCUCCUAAGGAGAAGACUGCGGGUUAGAGUCCCGUACGGAACG [U8C G23A C30U C55A] | ≤ 0.5 |
| GUUCCGUCGGCGUAAUGAUAACGCGUCUCCCUCCUAAGGAGAAGUCUGCGGGUUCGAGUCCCGUACCGAACG [U8C G18A A45U G67C] | 0.552 |
| GUUCCGUCGGCGUAAUGGUAACACGUCUCCCUCAUAAGGAGUAGAAUGCGGGUUCGCGUCCCGUACGGAACG [U8C G23A C34A A42U C46A A57C] | ≤ 0.5 |
| GUUCCGUCGGCGUAAUGGUAACACGUCUCCCUCCUAAGGAGAAGACUGCGGGUUCGAGUCCCGUCCGGAACG [U8C G23A A65C] | 0.571 |
